{"source": "ChEMBL document CHEMBL1671716", "about": "“Antimicrobial susceptibility patterns for recent clinical isolates of anaerobic bacteria in South Korea” (2010)", "key": {"Bacteroides fragilis": {"tested_on": "Bacteroides fragilis", "assay": "Antimicrobial activity against Bacteroides fragilis assessed as percent susceptible isolates after 48 hrs by agar dilution method in presence of 4 ug/ml beta-lactamase inhibitor Tazobactam", "type": "functional"}, "[1]": {"tested_on": "Parabacteroides distasonis", "assay": "Antimicrobial activity against Bacteroides distasonis assessed as percent resistant isolates after 48 hrs by agar dilution method in presence of 4 ug/ml beta-lactamase inhibitor Tazobactam", "type": "functional", "summary_of_the_method": "(§1)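 CLSI agar dilution on recent Korean clinical anaerobe isolates. Inoculum 10^5 CFU per spot by replicator. Plates incubated in an anaerobic chamber at 37°C for 48 h. For piperacillin plus tazobactam, tazobactam was held constant at 4 μg/ml. Resistance and susceptibility rates derived from MICs.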"}, "Phocaeicola vulgatus": {"tested_on": "Phocaeicola vulgatus", "assay": "Antimicrobial activity against Bacteroides vulgatus assessed as percent susceptible isolates after 48 hrs by agar dilution method in presence of 4 ug/ml beta-lactamase inhibitor Tazobactam", "type": "functional"}, "Prevotella buccae [2]": {"tested_on": "Prevotella buccae", "assay": "Antimicrobial activity against Prevotella buccae after 48 hrs by agar dilution method in presence of 4 ug/ml beta-lactamase inhibitor Tazobactam", "type": "functional", "conditions": "Segatella buccae", "summary_of_the_method": "(§2)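 CLSI agar dilution (M11-A7); inoculum 10^5 CFU applied by replicator; plates incubated anaerobically 48 h at 37°C. For piperacillin-tazobactam, tazobactam held constant at 4 μg/ml.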"}, "Hoylesella oralis [3]": {"tested_on": "Hoylesella oralis", "assay": "Antimicrobial activity against Prevotella oralis after 48 hrs by agar dilution method in presence of 4 ug/ml beta-lactamase inhibitor Tazobactam", "type": "functional", "summary_of_the_method": "as §2"}, "Prevotella intermedia": {"tested_on": "Prevotella intermedia", "assay": "Antimicrobial activity against Prevotella intermedia assessed as percent susceptible isolates after 48 hrs by agar dilution method in presence of 4 ug/ml beta-lactamase inhibitor Tazobactam", "type": "functional", "summary_of_the_method": "as §2"}, "Prevotella buccae [4]": {"tested_on": "Prevotella buccae", "assay": "Antimicrobial activity against Prevotella buccae assessed as percent susceptible isolates after 48 hrs by agar dilution method in presence of 4 ug/ml beta-lactamase inhibitor Tazobactam", "type": "functional, Segatella buccae", "summary_of_the_method": "as §2"}, "Prevotella buccae [5]": {"tested_on": "Prevotella buccae", "assay": "Antimicrobial activity against Prevotella buccae assessed as percent resistant isolates after 48 hrs by agar dilution method in presence of 4 ug/ml beta-lactamase inhibitor Tazobactam", "type": "functional, Segatella buccae", "summary_of_the_method": "as §1"}, "Hoylesella oralis [6]": {"tested_on": "Hoylesella oralis", "assay": "Antimicrobial activity against Prevotella oralis assessed as percent resistant isolates after 48 hrs by agar dilution method in presence of 4 ug/ml beta-lactamase inhibitor Tazobactam", "type": "functional", "summary_of_the_method": "as §1"}, "[7]": {"tested_on": "Porphyromonas asaccharolytica", "assay": "Antimicrobial activity against Porphyromonas asaccharolytica after 48 hrs by agar dilution method in presence of 4 ug/ml beta-lactamase inhibitor Tazobactam", "type": "functional", "summary_of_the_method": "as §2"}, "Fusobacterium varium": {"tested_on": "Fusobacterium varium", "assay": "Antimicrobial activity against Fusobacterium varium after 48 hrs by agar dilution method in presence of 4 ug/ml beta-lactamase inhibitor Tazobactam", "type": "functional", "summary_of_the_method": "as §2"}, "[8]": {"tested_on": "Peptostreptococcus anaerobius", "assay": "Antimicrobial activity against Peptostreptococcus anaerobius assessed as percent susceptible isolates after 48 hrs by agar dilution method in presence of 4 ug/ml beta-lactamase inhibitor Tazobactam", "type": "functional", "summary_of_the_method": "as §2"}, "Parvimonas micra": {"tested_on": "Parvimonas micra", "assay": "Antimicrobial activity against Peptostreptococcus micros assessed as percent susceptible isolates after 48 hrs by agar dilution method in presence of 4 ug/ml beta-lactamase inhibitor Tazobactam", "type": "functional", "summary_of_the_method": "as §2"}, "Anaerococcus prevotii": {"tested_on": "Anaerococcus prevotii", "assay": "Antimicrobial activity against Anaerococcus prevotii after 48 hrs by agar dilution method in presence of 4 ug/ml beta-lactamase inhibitor Tazobactam", "type": "functional", "summary_of_the_method": "(§3)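 MICs by CLSI agar dilution for piperacillin combined with tazobactam, with tazobactam held constant at 4 μg/ml. Clinical anaerobe isolates inoculated at 10^5 CFU by Steers replicator. Plates kept in an anaerobic chamber at 37°C for 48 h.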"}, "Finegoldia magna [9]": {"tested_on": "Finegoldia magna", "assay": "Antimicrobial activity against Finegoldia magna assessed as percent susceptible isolates after 48 hrs by agar dilution method in presence of 4 ug/ml beta-lactamase inhibitor Tazobactam", "type": "functional", "summary_of_the_method": "as §2"}, "Finegoldia magna [10]": {"tested_on": "Finegoldia magna", "assay": "Antimicrobial activity against Finegoldia magna assessed as percent resistant isolates after 48 hrs by agar dilution method in presence of 4 ug/ml beta-lactamase inhibitor Tazobactam", "type": "functional", "summary_of_the_method": "as §1"}, "Clostridium perfringens [11]": {"tested_on": "Clostridium perfringens", "assay": "Antimicrobial activity against Clostridium perfringens after 48 hrs by agar dilution method in presence of 4 ug/ml beta-lactamase inhibitor Tazobactam", "type": "functional", "summary_of_the_method": "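Agar dilution per CLSI on Korean clinical C. perfringens isolates. Tazobactam at a fixed 4 μg/ml with piperacillin. 10^5 CFU spotted by replicator, then 48 h at 37°C in an anaerobic chamber. MIC read.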"}, "Clostridium perfringens [12]": {"tested_on": "Clostridium perfringens", "assay": "Antimicrobial activity against Clostridium perfringens assessed as percent susceptible isolates after 48 hrs by agar dilution method in presence of 4 ug/ml beta-lactamase inhibitor Tazobactam", "type": "functional", "summary_of_the_method": "as §1"}, "Clostridioides difficile": {"tested_on": "Clostridioides difficile", "assay": "Antimicrobial activity against Clostridium difficile assessed as percent resistant isolates after 48 hrs by agar dilution method in presence of 4 ug/ml beta-lactamase inhibitor Tazobactam", "type": "functional", "summary_of_the_method": "as §1"}, "Schaalia odontolytica [13]": {"tested_on": "Schaalia odontolytica", "assay": "Antimicrobial activity against Actinomyces odontolyticus after 48 hrs by agar dilution method in presence of 4 ug/ml beta-lactamase inhibitor Tazobactam", "type": "functional", "summary_of_the_method": "as §3"}, "Schaalia odontolytica [14]": {"tested_on": "Schaalia odontolytica", "assay": "Antimicrobial activity against Actinomyces odontolyticus assessed as percent resistant isolates after 48 hrs by agar dilution method in presence of 4 ug/ml beta-lactamase inhibitor Tazobactam", "type": "functional", "summary_of_the_method": "as §1"}, "Actinomyces naeslundii": {"tested_on": "Actinomyces naeslundii", "assay": "Antimicrobial activity against Actinomyces naeslundii after 48 hrs by agar dilution method in presence of 4 ug/ml beta-lactamase inhibitor Tazobactam", "type": "functional", "summary_of_the_method": "as §3"}, "Eggerthella lenta [15]": {"tested_on": "Eggerthella lenta", "assay": "Antimicrobial activity against Eubacterium lentum after 48 hrs by agar dilution method in presence of 4 ug/ml beta-lactamase inhibitor Tazobactam", "type": "functional", "summary_of_the_method": "as §2"}, "Eggerthella lenta [16]": {"tested_on": "Eggerthella lenta", "assay": "Antimicrobial activity against Eubacterium lentum assessed as percent resistant isolates after 48 hrs by agar dilution method in presence of 4 ug/ml beta-lactamase inhibitor Tazobactam", "type": "functional", "summary_of_the_method": "as §1"}}}
{"smiles": "CCN1CCN(C(=O)N[C@@H](C(=O)N[C@@H]2C(=O)N3[C@@H]2SC(C)(C)[C@@H]3C(=O)O)c2ccccc2)C(=O)C1=O", "note": "[PIPERACILLIN]", "values": [{"measurement": "Activity", "setting": "Bacteroides fragilis", "result": 97, "unit": "%"}, {"measurement": "Activity", "setting": "[1]", "result": 7, "unit": "%"}, {"measurement": "Activity", "setting": "Phocaeicola vulgatus", "result": 89, "unit": "%"}, {"measurement": "MIC50", "setting": "Prevotella buccae [2]", "result": "≤ 0.03", "unit": "µg/mL"}, {"measurement": "MIC90", "setting": "Prevotella buccae [2]", "result": 4, "unit": "µg/mL"}, {"measurement": "MIC50", "setting": "Hoylesella oralis [3]", "result": "≤ 0.03", "unit": "µg/mL"}, {"measurement": "MIC90", "setting": "Hoylesella oralis [3]", "result": 4, "unit": "µg/mL"}, {"measurement": "Activity", "setting": "Prevotella intermedia", "result": 100, "unit": "%"}, {"measurement": "Activity", "setting": "Prevotella buccae [4]", "result": 100, "unit": "%"}, {"measurement": "Activity", "setting": "Prevotella buccae [5]", "result": 0, "unit": "%"}, {"measurement": "Activity", "setting": "Hoylesella oralis [6]", "result": 0, "unit": "%"}, {"measurement": "MIC", "setting": "[7]", "result": 0.03, "unit": "µg/mL"}, {"measurement": "MIC", "setting": "Fusobacterium varium", "result": 0.03, "unit": "µg/mL"}, {"measurement": "Activity", "setting": "[8]", "result": 100, "unit": "%"}, {"measurement": "Activity", "setting": "Parvimonas micra", "result": 0, "unit": "%"}, {"measurement": "MIC50", "setting": "Anaerococcus prevotii", "result": 0.125, "unit": "µg/mL"}, {"measurement": "MIC90", "setting": "Anaerococcus prevotii", "result": 0.125, "unit": "µg/mL"}, {"measurement": "Activity", "setting": "Finegoldia magna [9]", "result": 100, "unit": "%"}, {"measurement": "Activity", "setting": "Finegoldia magna [10]", "result": 0, "unit": "%"}, {"measurement": "MIC50", "setting": "Clostridium perfringens [11]", "result": 0.25, "unit": "µg/mL"}, {"measurement": "MIC90", "setting": "Clostridium perfringens [11]", "result": 0.5, "unit": "µg/mL"}, {"measurement": "Activity", "setting": "Clostridium perfringens [12]", "result": 100, "unit": "%"}, {"measurement": "Activity", "setting": "Clostridioides difficile", "result": 0, "unit": "%"}, {"measurement": "MIC50", "setting": "Schaalia odontolytica [13]", "result": 0.5, "unit": "µg/mL"}, {"measurement": "MIC90", "setting": "Schaalia odontolytica [13]", "result": 8, "unit": "µg/mL"}, {"measurement": "Activity", "setting": "Schaalia odontolytica [14]", "result": 0, "unit": "%"}, {"measurement": "MIC50", "setting": "Actinomyces naeslundii", "result": 0.5, "unit": "µg/mL"}, {"measurement": "MIC90", "setting": "Actinomyces naeslundii", "result": 8, "unit": "µg/mL"}, {"measurement": "MIC50", "setting": "Eggerthella lenta [15]", "result": 0.5, "unit": "µg/mL"}, {"measurement": "MIC90", "setting": "Eggerthella lenta [15]", "result": 8, "unit": "µg/mL"}, {"measurement": "Activity", "setting": "Eggerthella lenta [16]", "result": 0, "unit": "%"}]}
